From ChEMBL document CHEMBL1129428 (J Med Chem, 1996) come the findings set out here.

Data set [1] concerns Rattus norvegicus. The data set can be described thus: Compound was tested for anticonvulsant activity after Oral Administration into Rats by using MES screen test after 2h,dose 30 mg/kg; No activity was demonstarted. Format: functional, organism-based. Also on record: dose 30 mg/kg. The procedure, abridged:
(§1)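 Rats received the compound orally. […] Rats were tested in the MES screen at 0.25, 0.5, 1, 2 and 4 h. Each value is the number of rats protected out of 4. The test followed NINDS procedures.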

The nature of data set [2]: Partition coefficient (logP). Format: physicochemical. To be noted: octanol/water. The procedure, abridged:
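Partition between 1-octanol and buffer at pH 7.4, with solutions prepared in 1-octanol before buffer is added. Quantified by UV, using λmax and ε values measured in 1-octanol.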

Data set [3] has as its system Rattus norvegicus. Kind of data set: Compound was tested for anticonvulsant activity after Oral Administration into Rats by using MES screen test after 0.5h,dose 30 mg/kg; No activity was demonstarted. Also on record: dose 30 mg/kg. Format: functional, organism-based. The procedure, abridged: as §1
Data set [4] deals with Mus musculus. Kind of data set: Anticonvulsant activity after intraperitoneal injection into mice by using MES screen test after 0.5 hr. Format: functional.
Data set [5] concerns Rattus norvegicus. Kind of data set: Compound was tested for anticonvulsant activity after Oral Administration into Rats by using MES screen test after 0.25h,dose 30 mg/kg; No activity was demonstarted. Format: functional, organism-based. Also noted: dose 30 mg/kg. An outline of the steps:
as §1

Data set [6] concerns Rattus norvegicus. Kind of data set: Compound was tested for anticonvulsant activity after Oral Administration into Rats by using MES screen test after 1h,dose 30 mg/kg; No activity was demonstarted. Also on record: dose 30 mg/kg. Format: functional, organism-based. The procedure, abridged: as §1
Data set [7] concerns Mus musculus. The data set can be described thus: Anticonvulsant activity after intraperitoneal injection into mice by using scPTZ screen test after 4 hr. Format: functional.
The subject of data set [8] is Rattus norvegicus. Kind of data set: Compound was tested for anticonvulsant activity after Oral Administration into Rats by using MES screen test after 4h,dose 30 mg/kg; No activity was demonstarted. Format: functional, organism-based. Also on record: dose 30 mg/kg. An outline of the steps:
as §1

In data set [9] the test system is Mus musculus. The data set can be described thus: Anticonvulsant activity after intraperitoneal injection into mice measured in a maximal electroshock scree (MES) screen. Format: functional. In general terms: The maximal electroshock test induces tonic seizures with an electrical stimulus.
Data set [10] deals with Mus musculus. Kind of data set: Compound was tested for toxicity after intraperitoneal injection into mice by using toxicity screen test after 4 hr. To be noted: in vivo, ip. Format: organism-based. The procedure, abridged:
(§2)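 Mice injected intraperitoneally at 30, 100 and 300 mg/kg and examined 0.5 and 4 h afterwards. Each entry is the minimum dose giving activity (MES protection, scPTZ protection, or rotorod failure for neurotoxicity) in half or more of the mice. Activity is called absent if nothing occurs at 300 mg/kg.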

Data set [11] has as its system Rattus norvegicus. Kind of data set: Compound was tested for anticonvulsant activity after Oral Administration into Rats by using MES screen test after 1h,dose 12.5 mg/kg; number of rats out of four which were protected. Format: functional. The procedure, abridged:
as §1

The test system of data set [12] is Rattus norvegicus. Kind of data set: Compound was tested for anticonvulsant activity after Oral Administration into rat by using MES screen test after 1 hr. Format: functional. The procedure, abridged:
(§3)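 Rats dosed orally, typically at 50 mg/kg first, then mostly 12.5 mg/kg (some compounds at 30 mg/kg), and tested by maximal electroshock. Four rats per compound, scored at 0.25, 0.5, 1, 2 and 4 h as the number of rats protected out of 4.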

Data set [13] in a line: Compound was tested for toxicity after oral administration in rat by using neurotoxicity screen test after 0.25-24 hr. Format: organism-based. To be noted: in vivo. An outline of the steps: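 Rat neurotoxicity after oral dosing, observed at 0.25, 0.5, 1, 2, 4, 6, 8 and 24 h (8 h omitted for one compound).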
Data set [14] deals with Rattus norvegicus. Kind of data set: Compound was tested for anticonvulsant activity after Oral Administration into Rats by using MES screen test after 0.25h,dose 12.5 mg/kg; No activity was demonstarted. Format: functional, organism-based. Also noted: dose 12.5 mg/kg. An outline of the steps:
as §1

The test system of data set [15] is Mus musculus. The data set can be described thus: Toxicity after intraperitoneal injection into mice by using toxicity screen test after 0.5 hr. The conditions noted are these: in vivo, ip. Format: organism-based. An outline of the steps: as §2
Data set [16] concerns Rattus norvegicus. Kind of data set: Compound was tested for anticonvulsant activity after Oral Administration into Rats by using MES screen test after 4h,dose 12.5 mg/kg; number of rats out of four which were protected. Format: functional. An outline of the steps:
as §1

Data set [17] has as its system Rattus norvegicus. The data set can be described thus: Compound was tested for anticonvulsant activity after Oral Administration into Rats by using MES screen test after 2h,dose 12.5 mg/kg; number of rats out of four which were protected. Format: functional. The procedure, abridged:
as §1

The test system of data set [18] is Rattus norvegicus. Kind of data set: Anticonvulsant activity after oral administration into rats. Format: functional. Also on record: concentration or dose not given beside the values.
The nature of data set [19]: Protection index = TD50/ED50 (MES). Format: ADME, organism-based. To be noted: rat, in vivo; read-out: PI.
In data set [20] the test system is Rattus norvegicus. Kind of data set: Compound was tested for anticonvulsant activity after Oral Administration into Rats by using MES screen test after 0.25h,dose 30 mg/kg; number of rats out of four which were protected. Format: functional. The procedure, abridged: as §1
In data set [21] the test system is Rattus norvegicus. The data set can be described thus: Compound was tested for anticonvulsant activity after Oral Administration into Rats by using MES screen test after 4h,dose 30 mg/kg; number of rats out of four which were protected. Format: functional. An outline of the steps:
as §1

Data set [22] has as its system Rattus norvegicus. The data set can be described thus: Compound was tested for anticonvulsant activity after Oral Administration into rat by using MES screen test after 0.5 hr. Format: functional. An outline of the steps:
as §3

Data set [23] concerns Rattus norvegicus. The data set can be described thus: Compound was tested for anticonvulsant activity after Oral Administration into Rats by using MES screen test after 2h,dose 30 mg/kg; number of rats out of four which were protected. Format: functional. The procedure, abridged:
as §1

For data set [24], the system named is Rattus norvegicus. The data set can be described thus: Compound was tested for anticonvulsant activity after Oral Administration into Rats by using MES screen test after 1h,dose 30 mg/kg; number of rats out of four which were protected. Format: functional. The procedure, abridged:
as §1

In data set [25] the test system is Rattus norvegicus. The data set can be described thus: Compound was tested for anticonvulsant activity after Oral Administration into Rats by using MES screen test after 0.5h,dose 30 mg/kg; number of rats out of four which were protected. Format: functional. The procedure, abridged:
as §1

The subject of data set [26] is Mus musculus. The data set can be described thus: Anticonvulsant activity after intraperitoneal injection into mice by using MES screen test after 0.25 hr. Format: functional.
Data set [27] concerns Mus musculus. The data set can be described thus: Anticonvulsant activity after intraperitoneal injection into mice by using scPTZ screen after 0.5 hr. Format: functional.
For data set [28], the system named is Mus musculus. Kind of data set: Compound was tested for anticonvulsant activity after intraperitoneal injection into mice by using scPTZ screen test after 0.25 hr. Format: functional. The conditions noted are these: ip. The procedure, abridged:
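Quantitative intraperitoneal mouse testing in the MES, scPTZ or rotorod neurotoxicity screens at the peak time given for each compound (0.25–2 h). ED50 or TD50 reported in mg/kg with 95% CI and slope (SE).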

Broadly, the logP is the decadic logarithm of the partition coefficient of the neutral form, usually between octanol and water. The ED50 is the midpoint of the dose-response relation. As usually defined, the TD50 is the 50% point of the dose-response relation for the toxic effect studied.

A value given as a limit tells only on which side of the number the result lay.

For the compound `NNC(=O)N/N=C/c1ccc(Oc2ccc(F)cc2)cc1`, the Activity entry with Rattus norvegicus [1], with Rattus norvegicus [3], in the data set on Rattus norvegicus [5], in the data set with Rattus norvegicus [6] and in the data set on Rattus norvegicus [8] was “No activity” throughout. Besides, the log partition coefficient (logP) in data set [2] came to 2.06. The Dose in the data set with Mus musculus [4] was 300 mg/kg; with Mus musculus [7], 300 mg/kg; in the data set with Mus musculus [9], 100 mg/kg; in the data set with Mus musculus [10] it was 300 mg/kg.
On to `Cc1cccc(Oc2ccc(/C=N/NC(N)=O)cc2)c1`, for which the Activity in the data set with Rattus norvegicus [11] was 4; in the data set with Rattus norvegicus [14], “No activity”; in the data set on Rattus norvegicus [16], 2; in the data set on Rattus norvegicus [17] it was 3; in the data set with Rattus norvegicus [18], 4. This compound displayed an ED50 in the data set with Rattus norvegicus [12] of 3.07 mg/kg. This compound also displayed a TD50 in [13] of more than 500 mg/kg. For the same compound, the Dose was determined as 100 mg/kg in the data set with Mus musculus [15], 30 mg/kg in the data set with Mus musculus [4], 100 mg/kg in the data set with Mus musculus [9] and 300 mg/kg in the data set on Mus musculus [10]. The selectivity ratio in data set [19] is more than 163.
For the compound `O=CN/N=C/c1ccc(Sc2ccc(F)cc2)cc1`, the Activity entry in the data set with Rattus norvegicus [1] was “No activity”; with Rattus norvegicus [3], “No activity”; with Rattus norvegicus [20], 1; in the data set with Rattus norvegicus [21], 1; with Rattus norvegicus [6] it was “No activity”. Also, the Dose in the data set with Mus musculus [4] was found to be 100 mg/kg; in the data set with Mus musculus [7], 300 mg/kg; in the data set with Mus musculus [9] it was 100 mg/kg; with Mus musculus [10] it was 300 mg/kg.
As to `CC/C(=N/NC(N)=O)c1ccc(Oc2ccccc2)cc1`, in the data set with Rattus norvegicus [22], the ED50 worked out at 23.1 mg/kg. The Activity with Rattus norvegicus [20] is 1; with Rattus norvegicus [23] it was 3; in the data set on Rattus norvegicus [24] it was 3; with Rattus norvegicus [8] it was “No activity”; with Rattus norvegicus [25] it was 4. Also, the Dose in the data set with Mus musculus [15] is 100 mg/kg; in the data set on Mus musculus [4], 30 mg/kg; in the data set on Mus musculus [9] it was 100 mg/kg; with Mus musculus [10], 100 mg/kg.
For `NC(=O)N1c2ccccc2C=Cc2ccccc21` [CARBAMAZEPINE], the ED50 in the data set with Mus musculus [26] is 9.85 mg/kg; with Mus musculus [28] it was more than 50 mg/kg. Besides, the Dose stood at 100 mg/kg in the data set with Mus musculus [27]; 100 mg/kg in the data set with Mus musculus [15]; 30 mg/kg in the data set on Mus musculus [4]; 300 mg/kg in the data set with Mus musculus [7]; 100 mg/kg in the data set on Mus musculus [9]; 300 mg/kg with Mus musculus [10]. Besides, in data set [2], the logP was found to be 2.2.
